Compound activity: PubChem BioAssay, several laboratories
This is a sample that favours compounds with a hit; in the whole collection about 2.3% have one here.
NR2F2 inh: NR2F2 (human) inhibition, primary screen; HEK293T NGFI-A luciferase reporter, luminescence; inhibition, % at 8.6 µM; 370,000 tested, 0.7% active; AID 686940;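 active = inhibition above a per-plate cutoff, mean inhibition of test wells between control levels plus 3 SD, cut at about 38% in these data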;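 also: cells cotransfected with COUP-TFII expression vector driving the NGFI-A reporter; 0% = median of COUP-TF2 test wells and 100% = reporter-only cells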
CHT inh: inhibitors of human choline transporter CHT | B-score at 10 µM | CHT-expressing cells, membrane potential dye, choline response; hits give low values | 310,000 tested, 0.86% active | Q9GZV3;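 active = B-score over 3 SD under the library average, and starting fluorescence ratio not unusually high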;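 also: choline stimulus applied at its EC90 after an EC20 pre-addition; B-score computed on integrated fluorescence ratio after choline addition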
CHT PAM: human CHT allosteric activation; Q9GZV3; CHT-expressing cells, membrane potential dye, choline EC20; hits give high values; LV-AA mutant CHT in HEK293 cells; B-score at 10 µM; 310,000 tested, 0.49% active; AID 488977;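 active = initial fluorescence not abnormally high and integrated response B-score, plate-corrected, over 3 SD above library mean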
NR2E3 ag-1: agonists of human nuclear receptor NR2E3 | Q9Y5X4 | GST-NR2E3/biotin-RetCOR TR-FRET, 1536-well | inhibition of corepressor binding, % at 4.78 µM | 320,000 tested, 0.12% active | AID 2300;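 active = percent inhibition above the cutoff of mean plus 3 SD of all tested compounds, set per screening campaign, cut at about 20% in these data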;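 also: 0% = DMSO wells and 100% = biotin wells as full block of FRET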
Target sequence (Q9Y5X4 whole entry, looked up): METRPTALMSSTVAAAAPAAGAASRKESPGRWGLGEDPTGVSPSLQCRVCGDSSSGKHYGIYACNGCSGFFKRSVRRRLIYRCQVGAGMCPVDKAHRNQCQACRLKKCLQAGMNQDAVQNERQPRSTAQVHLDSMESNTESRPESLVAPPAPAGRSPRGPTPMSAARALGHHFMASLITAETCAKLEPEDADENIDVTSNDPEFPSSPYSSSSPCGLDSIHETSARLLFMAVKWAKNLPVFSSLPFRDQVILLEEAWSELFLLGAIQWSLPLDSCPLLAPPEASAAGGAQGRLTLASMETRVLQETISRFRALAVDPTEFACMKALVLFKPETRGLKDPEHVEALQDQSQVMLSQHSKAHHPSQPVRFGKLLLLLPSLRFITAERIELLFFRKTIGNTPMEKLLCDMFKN
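Material: NR2E3–RetCOR corepressor complex / Amount: 1.35 nM GST-NR2E3 / Medium: Tris pH 7.5 / Compound: single nominal compound dose of 4.8 µM / Incubation: 5 h at 4 °C / Technique: TR-FRET, Eu(K)-anti-GST donor, streptavidin-D2 acceptor, ex 340, em 617/671 nm / Read-out basis: percent loss of FRET ratio relative to control wells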
GalR3 antagonist: human GalR3 antagonism. HEK293 GalR3-CNG cAMP membrane potential fluorescence; galR3 body fused to GalR1 C-terminus. O60755. 360,000 tested, 0.44% active. AID 651719. inhibition, % at 3 µM;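 active = inhibition above the screen-wide average plus 3 SD, cut at about 13% in these data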;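 also: forskolin and galanin both at EC90 stimulate the cells; cAMP rise reported by CNG channel membrane potential dye signal; 0% = forskolin plus galanin with DMSO and 100% = forskolin alone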
NR2E3 ag-2: activates human NR2E3 receptor; Q9Y5X4; CHO-S Gal4-NCOR/VP16-NR2E3 two-hybrid, luciferase; inhibition of corepressor binding, % at 3.98 µM; 360,000 tested, 0.35% active;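 active = inhibition above the mean of all tested compounds plus 3 SD, cut at about 70% in these data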;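 also: 0% = DMSO with NR2E3 transfected cells and 100% = cells lacking NR2E3 construct; higher means lower luciferase signal from less NR2E3 corepressor binding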
NR2E3 ag confirm: NR2E3 agonism confirmed in two-hybrid assay. 2,300 tested, 51% active. AID 624378. shares compounds with NR2E3 ag-2. CHO-S mammalian two-hybrid NR2E3-NCOR, luciferase luminescence. inhibition, % at 3.98 µM;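 active = average inhibition above a cutoff equal to the mean inhibition of all tested compounds plus one SD, cut at about 70% in these data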;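 also: 0% = DMSO in NR2E3 cells and 100% = DMSO in cells lacking NR2E3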
GAL4-VP16 luc: reduces GAL4-VP16 reporter signal in NR2E3 counterscreen. shares compounds with NR2E3 ag-2. CHO-S GAL4-VP16 luciferase reporter, luminescence. inhibition, % at 3.98 µM. 2,300 tested, 29% active;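 active = mean inhibition above a cutoff equal to the average over all tested compounds plus one standard deviation, cut at about 70% in these data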;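 also: luciferase from a UAS reporter driven by GAL4-VP16 transactivation; 0% = DMSO with VP16-transfected cells and 100% = DMSO with cells lacking VP16; higher means less reporter light so more repression of VP16 activity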
* marks the source's active call; other numbers are inactive results; i = inactive; · = no result given.

SMILES	NR2F2 inh	CHT inh	CHT PAM	NR2E3 ag-1	GalR3 antagonist	NR2E3 ag-2	NR2E3 ag confirm	GAL4-VP16 luc
CCCc1cc(=O)n2[nH]cc(-c3ccc(Cl)cc3)c2n1	1.0	i	i	·	-10.9	93.3*	98.2*	70.9*
C#Cc1cccc(Nc2nc(NCc3ccccc3OC)nc3ccsc23)c1	37.0	·	·	·	-7.1	68.3	91.8*	75.0*
COc1cccc(NC(=O)CSc2nc3ncc(Br)cc3[nH]2)c1	-5.9	i	i	-0.4	-10.5	65.9	79.6*	33.0
Cc1ccc(S(=O)(=O)/N=C2\C=C(Nc3ccc(O)cc3)C(=O)c3ccccc32)cc1	·	·	·	·	·	101.8*	99.9*	99.3*
COc1ccc(CNC(=O)c2c(C)oc3c2C(=O)c2ccccc2C3=O)cc1	13.2	i	i	-2.0	0.8	65.8	98.5*	50.4
COc1ccccc1CN(C)C(=O)C1CCCN(c2nc3ccccc3o2)C1 (stereo not given)	10.6	·	·	·	·	·	·	·
Cc1nn(Cc2cccc(F)c2)c(C)c1NC(=O)c1ccc(COc2ccccc2Cl)cc1	12.7	i	i	-1.5	-10.7	79.0*	93.9*	39.9
CC(=O)c1ccc(NS(=O)(=O)c2ccc(CC(C)C)cc2)cc1	13.9	i	i	-0.9	-6.8	64.2	89.7*	69.4
CCc1ccccc1-c1cc(C(=O)OC)c2n(c1=O)CCC2	17.0	·	·	·	·	·	·	·
CCOc1ccc(S(=O)(=O)N2CCC(C(=O)N3CCc4ccccc4C3)CC2)cc1	13.8	i	i	2.2	-1.9	3.4	·	·
CC(NNC(=S)N1CCN(c2ccccn2)CC1)c1nccc2ccccc12 (stereo not given)	27.4	·	·	·	-4.0	83.0*	5.1	14.3
O=C(OC12CCCN(C1)/C(=C/c1ccccc1)C2)C1CCCC1 (stereo not given)	-8.8	·	·	·	·	·	·	·
Cc1cc(N2CCN(CCO)CC2)n2nc(C)nc2n1	3.8	·	·	·	·	·	·	·
Cc1ccccc1OCC(O)Cn1c(=N)n(Cc2ccccc2)c2ccccc21 (stereo not given)	11.6	i	i	-0.8	-6.9	-6.3	·	·
COC(=O)[C@]12C[C@H](CC(=O)NCc3ccccc3)C(=O)N(Cc3cccc4ccccc34)C1=C[C@H](C1CCCC1)O[C@@H]2C	9.4	·	·	·	·	·	·	·
C#CCNC(=O)C[C@H]1C[C@@]2(C(=O)OC)C(=C[C@H](C3CCCC3)O[C@@H]2C)N(CCC2=CCCCC2)C1=O	13.3	·	·	·	·	·	·	·
COc1ccc(S(=O)(=O)N2CCCCCC2)c2ccccc12	1.0	·	·	·	·	·	·	·
O=C1c2cccc3c(O)ccc(c23)C(=O)N1Cc1ccccc1	18.3	i	i	1.1	-2.9	63.7	81.7*	60.1
O=C(CCCc1nc(-c2ccccc2)no1)NC1CCCC1	-4.5	i	i	6.4	-1.8	-24.8	·	·
CC(=NNc1nc2ccccc2s1)c1ccncn1	-10.2	·	·	·	-2.5	63.2	-208.0	-202.7
C=CCN=C1NN=C(c2cc(C)n(CC=C)c2C)CS1	76.5*	i	i	-1.4	0.3	54.6	54.8	32.0
CCC1(CC)C(=O)C(C)(C)C(=O)OC1c1ccccn1 (stereo not given)	3.2	i	i	0.0	-4.3	91.7*	19.0	14.8
Cc1cccc(Cc2cnc(N3C(=N)SC(C)C3=O)s2)c1 (stereo not given)	0.4	i	i	0.3	-1.1	103.4*	98.6*	21.2
COc1ccc(N2CCN(CCCNC(=O)CCOC(C)(C)C)CC2)cc1	-18.7	·	·	·	·	·	·	·
CC(=O)c1cccc(S(=O)(=O)Nc2ccc3nc(C)sc3c2)c1	23.9	i	i	4.1	5.4	40.7	·	·
O=S(=O)(CC1NCc2ccccc21)NC1CCCC1 (stereo not given)	5.7	·	·	·	·	·	·	·
COc1ccc(C(=O)O[C@@H]2CCC[C@@]3(C(=O)N(Cc4ccccc4)c4ccccc43)[C@H]2NC(=O)CCc2ccccc2)cc1OC	9.2	·	·	·	·	·	·	·
COc1ccc(C2C(C(=O)N3CCN(C=O)CC3)CC(=O)N2c2ccc(OC)cc2)cc1 (stereo not given)	-11.4	·	·	·	·	·	·	·
